Screening data deposited in PubChem BioAssay by The Scripps Research Institute Molecular Screening Center.
Only some compounds are listed: those with a hit (about 4.6% of all), similar ones and a draw of the others.
OX1R antag-1 = antagonists of human orexin 1 receptor (OX1R). O43613. inhibition, % at 6.6 µM. actives 1.8% (n = 330,000). OX1R-expressing cells, FRET antagonist read-out. AID 485270; in the data active means inhibition mostly above about 38%, no sharp cut-off; inactive means mostly below about 40%;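 further: 0% = agonist challenge alone and 100% = reference antagonist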
Target sequence (O43613 whole entry, looked up): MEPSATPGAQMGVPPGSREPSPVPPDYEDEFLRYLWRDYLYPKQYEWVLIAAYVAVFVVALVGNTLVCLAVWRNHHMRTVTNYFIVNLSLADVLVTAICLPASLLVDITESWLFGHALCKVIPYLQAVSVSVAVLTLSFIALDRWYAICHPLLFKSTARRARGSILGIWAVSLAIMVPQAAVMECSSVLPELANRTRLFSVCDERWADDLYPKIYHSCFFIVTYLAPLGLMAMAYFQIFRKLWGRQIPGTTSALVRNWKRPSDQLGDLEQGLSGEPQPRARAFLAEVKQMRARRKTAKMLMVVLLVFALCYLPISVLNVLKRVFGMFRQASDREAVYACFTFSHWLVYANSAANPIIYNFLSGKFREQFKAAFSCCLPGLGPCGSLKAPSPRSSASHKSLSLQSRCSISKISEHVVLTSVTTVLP
OX1R antag-2 = antagonists of human orexin 1 receptor; O43613; CHO/OX1R cells, Fluo-8 calcium fluorescence, orexin A; inhibition, % at 5 µM; actives 0.43% (n = 330,000); AID 434989;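 active means inhibition above its plate's threshold, mean inhibition of all tested compounds on the plate plus 3 SD, cut at about 37% in these data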;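 further: 0% = orexin A challenge wells and 100% = SB-334867-A antagonist wells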
TAAR1 antagonist = antagonists of human TAAR1; Q96RJ0; AID 624466; inhibition, % at 3 µM; actives 1.5% (n = 360,000); CHO RD-HGA16 TAAR1, Fluo-8 calcium fluorescence, antagonist;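 active means inhibition above a per-plate cutoff, the mean inhibition of test compounds on that plate plus 3 SD, cut at about 49% in these data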;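 further: 0% = DMSO plus EC80 beta-PEA response and 100% = DMSO alone without agonist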
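Test system – hTAAR1-expressing CHO RD-HGA16 cells, Gα16-coupled · Also added – β-PEA at EC80 concentration, post-compound challenge · Compound – 3 µM, single point · Incubation – dye loading 75 min at 37 °C, then 30 min room temperature · Measured by – Fluo-8 intracellular calcium dye fluorescence, real-time kinetic reads · Benchmarks – vehicle and agonist controls · Replicates – singlicate, one well per test compound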
GPR7 antag = antagonists of human GPR7 (neuropeptides B/W receptor 1); actives 1.1% (n = 290,000); inhibition, % at 4.4 µM; GPR7-expressing cells, fluorescence antagonist assay; AID 1861; P48145; in the data active means inhibition above about 16%, passing the limit was not always enough;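 further: cells stimulated with the agonist NPW; 0% = agonist with vehicle and 100% = vehicle without agonist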
TAAR1 ag = human TAAR1 agonism; Q96RJ0; CHO RD-HGA16 TAAR1, Fluo-8 calcium fluorescence; vehicle wells 0%, saturating PEA agonist 100%; activation, % at 3 µM; actives 0.99% (n = 360,000);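 active means activation above the mean activation of all test compounds in the run plus 3 SD, cut at about 38% in these data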
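System: CHO-derived RD-HGA16 cells with stable Gα16 and human TAAR1. Times: 17-24 h plating, Fluo-8 75 min 37 °C, 30 min RT. Measured by: calcium-sensitive Fluo-8 signal, excitation 470-495, emission 515-575 nm. Read-out basis: % activation relative to PEA EC100 response. Control set: DMSO and PEA EC100. Repeats: no replicates (n 1).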
CHO parental Ca = counter-screen: ATP calcium response change in parental CHO cells | actives 0.63% (n = 330,000) | inhibition, % at 5.6 µM | parental CHO-K1, ATP-induced calcium, Fluo-8 fluorescence | AID 463079;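 active means inhibition above that plate's mean sample inhibition plus 3 SD, cut at about 26% in these data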;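 further: 0% = ATP-challenged DMSO wells and 100% = DMSO wells without ATP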
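Material – parental CHO cells · Reagent – ATP stimulus · Compound – single nominal dose of 5.6 µM per compound · Detection – Fluo-8 fluorescence · Read-out basis – percent inhibition of calcium signal · Controls – ATP-challenged DMSO wells low, unchallenged DMSO wells high · Repeats – no replicates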
The depositor's hits bear a star; · = not tested or not shown.

SMILES	OX1R antag-1	OX1R antag-2	TAAR1 antagonist	GPR7 antag	TAAR1 ag	CHO parental Ca
O=C(N=Nc1c(O)[nH]c2ccccc12)c1ccc(CN2CCOCC2)cc1	63*	3	5	-11	2	-3
Cc1ccc(-n2c(=O)cc(N3CCC(C)CC3)[nH]c2=O)cc1	-2	-1	-12	-10	4	-16
O=C(CN1C(=O)CSc2ccc(S(=O)(=O)N3CCOCC3)cc21)NCc1ccc(Cl)cc1	48*	3	-3	-12	0	-3
CN(C)C(=O)c1cc(C(=O)c2ccc(C(F)(F)F)cc2F)c[nH]1	3	-7	5	1	4	-6
CC(OC(=O)c1cc(Br)ccc1O)C(=O)Nc1ccc(S(=O)(=O)N2CCCC2)cc1 (stereo not given)	35	20	52*	·	13	30
C=C1C(=O)c2sccc2C(c2ccc(OC)c(OC)c2)C1COC(C)=O (stereo not given)	·	·	-4	·	7	·
CCNC(=O)CC1C(=O)N(c2ccc(F)cc2)C(=O)N1CCc1ccc(OC)cc1 (stereo not given)	1	-12	8	-12	3	-17
Cc1nnc2n1N=CC=C(C(C)(C)C)S2	14	1	15	6	0	0
COCCOc1cc(Nc2nnc(C(F)(F)F)s2)c(Cl)cc1Cl	21	-24	5	-10	7	3
COc1cccc2c1C(=O)c1c(O)c3c(c(O)c1C2=O)C[C@@](O)(C(=O)CO)C[C@@H]3O[C@H]1C[C@H](N)[C@H](O)[C@H](C)O1	44*	27	12	5	7	24
Cc1ccc2c(c1)nnn2C1CCN(S(=O)(=O)c2ccc(C(=O)N3C(C)CCCC3C)cc2)CC1 (stereo not given)	33	59*	26	6	13	56*
Cc1cc(NC(=O)CCC(=O)N(Cc2ccco2)C(C(=O)NC2CCCC2)c2ccccc2C)no1 (stereo not given)	44	-7	8	-13	14	-19
O=C(Nc1nc(-c2ccccc2)c(C(=O)c2ccccc2)s1)c1ccc(S(=O)(=O)N2CCCC2)cc1	17	-9	-9	-14	11	-11
CN(CC(=O)NCC1CCCO1)S(=O)(=O)c1ccc2ccccc2c1 (stereo not given)	·	·	0	·	0	·
Cc1c(Cl)cccc1NC(=O)C(=O)NNC(=O)c1ccccc1F	18	4	-13	6	2	24*
CC(=O)N1C[C@@H](CN2C(=O)CCC2=O)[C@@H]2C[C@H]1c1ccccc1N2C	·	·	-2	·	2	·
Cc1ccc(S(=O)(=O)N2CCCc3nc(-c4ccccc4)ccc32)cc1	·	·	-17	·	-1	·
Oc1cc(Nc2ccccc2)cc2cccnc12	27	6	5	·	7	2
Cc1ccc(NC(=O)CC(C)c2ccccc2)cc1S(=O)(=O)N1CCOCC1 (stereo not given)	37*	4	-3	·	6	-12
Cc1cccc2c(N=Nc3ccccc3)c(O)[nH]c12	7	-8	-18	-13	-1	-1
CC(=O)N1CCC(N(CCCOC(C)C)S(=O)(=O)c2ccc([N+](=O)[O-])cc2)CC1	46*	-36	-20	-7	-1	-8
O=c1oc(-c2ccccc2[N+](=O)[O-])nc2ccccc12	21	-2	-13	1	-1	-10
COCCCN(CC(=O)Nc1ccc(F)cc1)S(=O)(=O)c1cccs1	-2	15	-21	·	7	1
O=C(CSc1cccc[n+]1[O-])Nc1cc([N+](=O)[O-])ccc1Cl	43*	-23	-5	-13	0	-2
O=C(COC(=O)C1c2ccccc2Oc2ccccc21)Nc1ccc2c(c1)OCO2	19	4	17	-8	14	-7
SMILES	OX1R antag-1	OX1R antag-2	TAAR1 antagonist	GPR7 antag	TAAR1 ag	CHO parental Ca
O=C(NCc1ccccc1)C1CCCN1S(=O)(=O)c1ccc(Cl)cc1 (stereo not given)	7	-20	-23	-14	6	-27
Cc1ccc(NC(=O)Cn2c(=O)oc3cc(S(=O)(=O)N4CCC(C)CC4)ccc32)cc1C	14	-8	18	-16	-2	32*
COc1ccc(S(=O)(=O)N(C)C[C@H]2OCCCC[C@H](C)Oc3ccc(N(C)C)cc3C(=O)N([C@H](C)CO)C[C@@H]2C)cc1	·	·	-34	·	-2	·
CC(C)c1ccc(Oc2cccc3c2S(=O)(=O)N([C@H](C)c2ccccc2)C[C@@H](COCc2ccccc2)O3)cc1	·	·	-11	·	0	·
Cc1[nH]c2ccccc2c1CC(=O)Nc1ccc(Nc2cccnc2)c(-c2ccc(-c3ccccc3)cc2F)c1	·	·	7	·	1	·
O=C(Nc1ccc(Cl)cn1)C1CCCN1S(=O)(=O)c1ccccc1 (stereo not given)	70*	19	7	-14	3	-19
C/C(=N\NC(=O)c1nnn(-c2nonc2N)c1CN(C)c1ccccc1)c1ccccc1O	55*	23	16	-11	0	4
Cc1ccc(S(=O)(=O)CCC(=O)OC(C)C(=O)c2c(C)[nH]c3ccccc23)cc1 (stereo not given)	21	-13	-12	-6	2	-9
O=C(NCc1cc(C(F)(F)F)ccc1Cl)c1cccc2c1C(=O)c1ccc(N3CCC(N4CCCCC4)CC3)cc1S2(=O)=O	·	·	59*	·	16	·
CC(CCc1ccccc1)NC(=O)COC(=O)c1ccc([N+](=O)[O-])cc1 (stereo not given)	13	-23	-4	2	0	-18
CSc1nc(O)c(N=Nc2ccc(F)cc2F)c(=O)[nH]1	45*	-12	-8	0	0	-5
O=C(COC(=O)CSc1ccccc1)NNC(=O)c1ccc([N+](=O)[O-])cc1	47	-10	-2	-8	0	-5
C=CC[C@H](CC(=O)N(CCO)Cc1ccccc1)C(=O)NC[C@H](OC(=O)[C@@H](CC=C)Cc1ccc(F)cc1)c1ccccc1	16	26	90*	·	28	5
O=C(Nc1ccc(N2CCOCC2)cc1)C1(c2ccc(Cl)cc2)CCC1	1	-1	27	12	44*	-9
Cc1nc2c(-c3ccc(F)cc3)cnn2c2c1CCC2	54*	1	-35	-13	-1	-13
CCc1nc2ccc(C(=O)NCCc3ccccn3)cn2c1N(C)Cc1cccs1	·	·	15	·	11	·
Nc1[nH]c(C(=O)c2ccccc2)c(-c2cccc(C(F)(F)F)c2)c1C(=O)c1c[nH]c2ccccc12	·	·	-1	·	3	·
O=[N+]([O-])c1ccc(/C=[N+](\[O-])CCO)o1	47*	-14	-4	-5	0	-7
COCc1cccc(-c2csc(C(C)(NC(C)=O)c3ccccc3)n2)c1 (stereo not given)	·	·	-3	·	2	·
CN(C)c1ccc(NC(=O)c2sc(SCC(=O)Nc3nccs3)nc2N)cc1	15	22	67*	-6	20	0
N#Cc1ccsc1NC(=O)C1CCCN1S(=O)(=O)c1cccs1 (stereo not given)	53*	12	-24	·	1	-13
CCc1ccc(-c2nc(CN3CCC(C(=O)N4CCN(c5ccccc5)CC4)CC3)c(C)o2)cc1	6	-8	-3	23*	28	2
CC(C)COP(=O)(OCC(C)C)C(Nc1ccccc1)c1ccccc1 (stereo not given)	23	-27	17	7	6	-24
